Measurements published in ChEMBL document CHEMBL1817665, “Synthesis and identification of β-aryloxyquinolines and their pyrano[3,2-c]chromene derivatives as a new class of antimicrobial and antituberculosis agents” (2011).
Values after ≈ are worked out from the molar mass of the structure shown.

Assays:
Salmonella typhi = test: Antibacterial activity against 10^8 CFU/mL Salmonella typhi MTCC 98 by NCCLS M100-S12(M7) broth microdilution method; format: functional, Salmonella enterica subsp. enterica serovar Typhi; conditions: Salmonella enterica
Outline: (§1)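 Broth microdilution in Mueller Hinton broth. Inoculum was adjusted by turbidity to 10^8 CFU/mL. Compounds came from 2000 µg/mL DMSO stocks. Primary screen used 500, 250 and 200 µg/mL; actives were retested at 100, 62.5, 50 and 25 µg/mL. Tubes were incubated overnight at 37 °C. […] A known-sensitivity organism was run in parallel.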

Bacillus subtilis = test: Antibacterial activity against 10^8 CFU/mL Bacillus subtilis MTCC 441 by NCCLS M100-S12(M7) broth microdilution method; format: functional; outline: as §1
Candida albicans = test: […] activity against 10^8 CFU/mL Candida albicans MTCC 227 by NCCLS M100-S12(M7) broth microdilution method; format: functional
Vibrio cholerae = test: Antibacterial activity against 10^8 CFU/mL Vibrio cholerae MTCC 3906 by NCCLS M100-S12(M7) broth microdilution method; format: functional; outline: as §1
[1] = tested on: Mycobacterium tuberculosis; test: Antituberculosis activity against Mycobacterium tuberculosis H37Rv at 250 ug/mL after 24 hrs by Lowenstein-Jensen method; format: functional
Escherichia coli = test: Antibacterial activity against 10^8 CFU/mL Escherichia coli MTCC 443 by NCCLS M100-S12(M7) broth microdilution method; format: functional; outline: as §1
Clostridium tetani = test: Antibacterial activity against 10^8 CFU/mL Clostridium tetani MTCC 449 by NCCLS M100-S12(M7) broth microdilution method; format: functional; outline: as §1
Aspergillus fumigatus = test: […] activity against 10^8 CFU/mL Aspergillus fumigatus MTCC 3008 by NCCLS M100-S12(M7) broth microdilution method; format: functional
Streptococcus pneumoniae = test: Antibacterial activity against 10^8 CFU/mL Streptococcus pneumoniae MTCC 1936 by NCCLS M100-S12(M7) broth microdilution method; format: functional; outline: as §1
[2] = tested on: Mycobacterium tuberculosis; test: Antituberculosis activity against Mycobacterium tuberculosis H37Rv after 24 hrs by Lowenstein-Jensen method; format: functional

| Molecule | MIC99 (Salmonella typhi) [µg/mL] | MIC99 (Bacillus subtilis) [µg/mL] | MIC99 (Candida albicans) [µg/mL] | MIC99 (Vibrio cholerae) [µg/mL] | inhibition at 250 µg/mL [1] [%] | MIC99 (Escherichia coli) [µg/mL] | MIC99 (Clostridium tetani) [µg/mL] | MIC99 (Aspergillus fumigatus) [µg/mL] | MIC99 (Streptococcus pneumoniae) [µg/mL] | MIC [2] [µg/mL] |
| --- | --- | --- | --- | --- | --- | --- | --- | --- | --- | --- |
| O=Cc1cc2ccccc2nc1Oc1ccc(Cl)cc1 | 200 (≈ 705 µM) | 200 (≈ 705 µM) | 250 (≈ 881 µM) | 500 (≈ 1760 µM) | 64 | 100 (≈ 352 µM) | 500 (≈ 1760 µM) | > 1000 | 62.5 (≈ 220 µM) |  |
| Cc1ccc(Oc2nc3ccc(C)cc3cc2C=O)cc1 | 100 (≈ 361 µM) | 250 (≈ 901 µM) | 500 (≈ 1800 µM) | 200 (≈ 721 µM) | 84 | 50 (≈ 180 µM) | 200 (≈ 721 µM) | 1000 (≈ 3610 µM) | 200 (≈ 721 µM) |  |
| COc1ccc2nc(Oc3ccccc3)c(C=O)cc2c1 | 100 (≈ 358 µM) | 100 (≈ 358 µM) | 1000 (≈ 3580 µM) | 200 (≈ 716 µM) | 42 | 62.5 (≈ 224 µM) | 250 (≈ 895 µM) | > 1000 | 200 (≈ 716 µM) |  |
| CC1(C)S[C@@H]2[C@H](NC(=O)[C@H](N)c3ccccc3)C(=O)N2[C@H]1C(=O)O [AMPICILLIN] | 100 (≈ 286 µM) | 250 (≈ 715 µM) |  | 100 (≈ 286 µM) |  | 100 (≈ 286 µM) | 250 (≈ 715 µM) |  | 100 (≈ 286 µM) |  |
| COC1=CC(=O)C[C@@H](C)[C@]12Oc1c(Cl)c(OC)cc(OC)c1C2=O [GRISEOFULVIN] |  |  | 500 (≈ 1420 µM) |  |  |  |  | 100 (≈ 283 µM) |  |  |
| Cc1ccc2nc(Oc3ccccc3)c(C=O)cc2c1 | 200 (≈ 760 µM) | 250 (≈ 950 µM) | 250 (≈ 950 µM) | 250 (≈ 950 µM) | 62 | 200 (≈ 760 µM) | 200 (≈ 760 µM) | 500 (≈ 1900 µM) | 500 (≈ 1900 µM) |  |
| Cc1ccc(Oc2nc3ccccc3cc2C=O)cc1 | 100 (≈ 380 µM) | 500 (≈ 1900 µM) | 500 (≈ 1900 µM) | 250 (≈ 950 µM) | 74 | 100 (≈ 380 µM) | 250 (≈ 950 µM) | 500 (≈ 1900 µM) | 250 (≈ 950 µM) |  |
| NNC(=O)c1ccncc1 [ISONIAZID] |  |  |  |  |  |  |  |  |  | 0.2 (≈ 1.46 µM) |
| NYSTATIN |  |  | 100 |  |  |  |  | 100 |  |  |
| COc1ccc2nc(Oc3ccc(C)cc3)c(C=O)cc2c1 | 250 (≈ 852 µM) | 250 (≈ 852 µM) | 250 (≈ 852 µM) | 500 (≈ 1700 µM) | 23 | 250 (≈ 852 µM) | 500 (≈ 1700 µM) | 1000 (≈ 3410 µM) | 500 (≈ 1700 µM) |  |
| Cc1ccc2nc(Oc3ccc(Cl)cc3)c(C=O)cc2c1 | 100 (≈ 336 µM) | 500 (≈ 1680 µM) | 500 (≈ 1680 µM) | 500 (≈ 1680 µM) | 93 | 250 (≈ 840 µM) | 500 (≈ 1680 µM) | 1000 (≈ 3360 µM) | 250 (≈ 840 µM) | 310 (≈ 1040 µM) |
| O=Cc1cc2ccccc2nc1Oc1ccccc1 | 500 (≈ 2010 µM) | 1000 (≈ 4010 µM) | > 1000 | 500 (≈ 2010 µM) | 95 | 500 (≈ 2010 µM) | 500 (≈ 2010 µM) | > 1000 | 500 (≈ 2010 µM) | 260 (≈ 1040 µM) |
| COc1ccc2nc(Oc3ccc(Cl)cc3)c(C=O)cc2c1 | 200 (≈ 637 µM) | 200 (≈ 637 µM) | 500 (≈ 1590 µM) | 200 (≈ 637 µM) | 54 | 200 (≈ 637 µM) | 200 (≈ 637 µM) | 1000 (≈ 3190 µM) | 250 (≈ 797 µM) |  |
